Published values from different studies.
Each line is one published result; the experiments were not run side by side.
Effect on: DPPH scavenging

`Cc1cc(C(C)(C)C)c(O)c(C(C)(C)C)c1` gave an IC50 of 69 µg/mL (absorbance; 30 min).
The IC50 of `Fc1ccccc1/C=N/N=C/c1ccccc1F` is reported as 2800 µM.
`O=C1O[C@H]([C@@H](O)CO)C(O)=C1O` has an IC50 of 350 µM.
With `CCN(CC)c1ccc(/C=N/c2ccccc2F)c(O)c1` the IC50 was 38.1 µM.
For `Cc1c(C)c2c(c(C)c1O)CCC(C)(C(=O)O)O2` (stereo not shown), the IC50 was 221 µM.
With `Clc1ccc(/C=N/N=C/c2ccc(Cl)cc2)cc1` the IC50 was over 3000 µM.
With `Oc1cc(O)c2c(c1)O[C@H](c1ccc(O)c(O)c1)[C@@H](O)C2` the IC50 was 31.2 µM.
`O=C1O[C@H]([C@@H](O)CO)C(O)=C1O` has an IC50 of 12.4 µM (absorbance; 30 min).
`O=[N+]([O-])c1ccccc1/C=N/N=C/c1ccccc1[N+](=O)[O-]` gave an IC50 of 2940 µM.
For `CCN(CC)c1ccc(/C=N/c2ccccc2Br)c(O)c1`, the IC50 was 40.5 µM.
